Activity calls are given as the source filed them. No cut-off for these calls is given here.
Columns and labels:
Cytochrome P450 3A4 = Cytochrome P450 3A4 (Homo sapiens, UniProt P08684); test: Time dependent inhibition of CYP3A4 in human liver microsomes at 10 uM using midazolam substrate preincubated for 5 mins before NADPH addition and measured after 20 mins post NADPH addition; type: ADME
[1] = target: T1, Bromodomain-containing protein 4 (Homo sapiens, UniProt O60885)
Cytochrome P450 2C9 [2] = target: T2, Cytochrome P450 2C9 (Homo sapiens, UniProt P11712); test: Time dependent inhibition of CYP2C9 in human liver microsomes at 10 uM using diclofenac substrate preincubated for 5 mins before NADPH addition and measured after 20 mins post NADPH addition; type: ADME
T2 sequence (P11712 whole entry): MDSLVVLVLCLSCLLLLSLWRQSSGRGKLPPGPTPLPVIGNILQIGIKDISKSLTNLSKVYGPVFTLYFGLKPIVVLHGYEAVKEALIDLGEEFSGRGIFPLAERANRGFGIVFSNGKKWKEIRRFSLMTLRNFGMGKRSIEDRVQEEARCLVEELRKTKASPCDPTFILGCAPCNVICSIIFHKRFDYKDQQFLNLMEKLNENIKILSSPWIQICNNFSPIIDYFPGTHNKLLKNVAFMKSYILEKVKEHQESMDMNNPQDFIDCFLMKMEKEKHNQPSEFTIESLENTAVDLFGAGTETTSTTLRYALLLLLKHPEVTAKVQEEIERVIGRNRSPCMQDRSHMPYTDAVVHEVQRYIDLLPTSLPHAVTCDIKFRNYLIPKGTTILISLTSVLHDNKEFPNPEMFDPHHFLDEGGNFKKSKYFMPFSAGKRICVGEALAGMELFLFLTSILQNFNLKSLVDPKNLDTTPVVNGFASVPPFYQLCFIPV

[3] = target: T1, Bromodomain-containing protein 4; test: Inhibition of BRD4 in human HT-29 cells assessed as reduction in c-myc mRNA expression at 0.3125 uM after 24 hrs by RT-qPCR method; type: cell-based
Method in brief: (§1)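 HT-29 cells seeded overnight and exposed to compounds for 24 h; total RNA isolated, reverse-transcribed, and analysed by RT-qPCR with c-myc primers. Relative c-myc mRNA normalised to β-actin and expressed versus untreated control.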

[4] = target: SWI/SNF-related matrix-associated actin-dependent regulator of chromatin subfamily A member 4 (Homo sapiens) (UniProt P51532); test: Binding affinity to BRG1 (unknown origin) assessed as increase in protein melting temperature at 50 umol by real-time PCR system based thermal shift assay
Sequence of SWI/SNF-related matrix-associated actin-dependent regulator of chromatin subfamily A member 4 (Homo sapiens) (P51532 whole entry): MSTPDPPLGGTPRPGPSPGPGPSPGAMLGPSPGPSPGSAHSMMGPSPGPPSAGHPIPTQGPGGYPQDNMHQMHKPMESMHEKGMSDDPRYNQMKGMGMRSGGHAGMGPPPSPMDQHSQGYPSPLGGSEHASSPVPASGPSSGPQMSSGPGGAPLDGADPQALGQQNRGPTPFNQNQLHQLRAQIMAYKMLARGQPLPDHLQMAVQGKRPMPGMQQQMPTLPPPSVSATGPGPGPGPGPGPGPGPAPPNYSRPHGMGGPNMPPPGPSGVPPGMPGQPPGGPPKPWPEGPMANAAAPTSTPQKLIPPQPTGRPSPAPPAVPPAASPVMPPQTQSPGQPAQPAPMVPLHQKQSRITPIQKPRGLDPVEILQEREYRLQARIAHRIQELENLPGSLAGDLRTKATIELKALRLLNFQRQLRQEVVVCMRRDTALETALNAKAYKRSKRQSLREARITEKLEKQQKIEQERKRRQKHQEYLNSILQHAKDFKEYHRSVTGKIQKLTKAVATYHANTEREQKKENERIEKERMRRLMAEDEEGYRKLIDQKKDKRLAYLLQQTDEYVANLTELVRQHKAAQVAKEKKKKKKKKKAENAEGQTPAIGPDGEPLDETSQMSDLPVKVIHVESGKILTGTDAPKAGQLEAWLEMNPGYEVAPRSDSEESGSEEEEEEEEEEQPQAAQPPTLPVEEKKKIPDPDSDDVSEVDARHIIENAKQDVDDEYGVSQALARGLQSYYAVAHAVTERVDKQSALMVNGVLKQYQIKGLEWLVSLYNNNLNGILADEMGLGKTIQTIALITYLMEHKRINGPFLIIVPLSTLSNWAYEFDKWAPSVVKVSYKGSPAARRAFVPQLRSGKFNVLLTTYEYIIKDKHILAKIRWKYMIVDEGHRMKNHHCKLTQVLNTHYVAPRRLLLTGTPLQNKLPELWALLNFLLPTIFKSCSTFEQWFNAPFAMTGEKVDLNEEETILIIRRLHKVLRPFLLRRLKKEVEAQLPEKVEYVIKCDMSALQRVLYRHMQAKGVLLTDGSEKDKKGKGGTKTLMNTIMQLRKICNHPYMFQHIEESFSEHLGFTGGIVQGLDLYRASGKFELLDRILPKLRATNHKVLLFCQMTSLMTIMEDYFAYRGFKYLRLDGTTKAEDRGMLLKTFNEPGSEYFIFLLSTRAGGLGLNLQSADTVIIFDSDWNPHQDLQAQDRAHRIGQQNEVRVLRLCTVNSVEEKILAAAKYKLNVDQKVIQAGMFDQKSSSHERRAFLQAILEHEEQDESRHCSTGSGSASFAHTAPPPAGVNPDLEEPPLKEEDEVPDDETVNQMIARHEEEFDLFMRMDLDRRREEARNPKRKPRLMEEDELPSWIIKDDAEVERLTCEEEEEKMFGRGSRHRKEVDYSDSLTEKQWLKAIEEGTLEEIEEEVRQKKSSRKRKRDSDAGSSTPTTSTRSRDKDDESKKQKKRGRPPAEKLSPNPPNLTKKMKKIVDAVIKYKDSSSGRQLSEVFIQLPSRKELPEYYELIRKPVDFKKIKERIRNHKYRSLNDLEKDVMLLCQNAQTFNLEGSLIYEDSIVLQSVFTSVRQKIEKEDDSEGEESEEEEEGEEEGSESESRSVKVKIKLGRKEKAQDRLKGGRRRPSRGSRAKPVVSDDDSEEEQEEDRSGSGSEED
Method in brief: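 Bromodomain proteins in 10 mmol HEPES pH 7.5, 500 mmol NaCl at 75 μg/mL final; compound at 50 µmol final; SYPRO Orange probe at 1:1000. Four replicates per protein mixture. Melt curve read on a real-time PCR instrument, heating 25 °C to 99 °C at 1 °C/min under continuous fluorescence reading; binding taken as the rise in protein melting temperature.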

[5] = target: T1, Bromodomain-containing protein 4; test: Inhibition of BRD4 in human HT-29 cells assessed as reduction in c-myc mRNA expression at 0.3125 uM to 5 uM uM after 24 hrs by RT-qPCR method; type: cell-based; method in brief: as §1
CYP2D6 = CYP2D6 (Homo sapiens, UniProt P10635); test: (§2) Inhibition of CYP2D6 in human liver microsomes at 10 uM using dextromethorphan substrate preincubated for 5 mins before NADPH addition and measured after 20 mins post NADPH addition; type: ADME; conditions: liver microsomes, probe dextromethorphan
Sequence of CYP2D6 (P10635 whole entry): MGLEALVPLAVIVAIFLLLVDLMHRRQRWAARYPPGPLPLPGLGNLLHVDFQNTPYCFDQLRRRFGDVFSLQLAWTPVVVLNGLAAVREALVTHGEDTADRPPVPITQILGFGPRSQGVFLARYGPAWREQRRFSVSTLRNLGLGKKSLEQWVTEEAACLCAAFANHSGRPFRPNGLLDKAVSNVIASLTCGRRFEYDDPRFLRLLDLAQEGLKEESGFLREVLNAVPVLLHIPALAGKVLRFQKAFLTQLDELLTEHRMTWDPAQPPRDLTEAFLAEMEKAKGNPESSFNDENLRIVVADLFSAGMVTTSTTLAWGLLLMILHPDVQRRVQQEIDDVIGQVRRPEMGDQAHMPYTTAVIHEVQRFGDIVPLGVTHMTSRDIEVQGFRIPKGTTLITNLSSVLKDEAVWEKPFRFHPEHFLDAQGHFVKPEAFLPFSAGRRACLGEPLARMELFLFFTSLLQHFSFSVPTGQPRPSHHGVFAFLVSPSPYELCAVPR
Method in brief: (§3)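 Human liver microsomes 0.2 mg/mL, 1 mmol NADPH, 100 mmol phosphate pH 7.4, probe cocktail (10 μM midazolam, 100 μM testosterone, 10 μM dextromethorphan, 20 μM diclofenac, 100 μM phenacetin, 100 μM mephenytoin), test compound 10 μM or PBS; organic solvent <1%. 5 min preincubation at 37 °C, NADPH-generating system start, 20 min reaction; inhibition from metabolite formation relative to PBS.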

HT-29 = test: Growth inhibition of human HT-29 cells after 72 hrs by SRB assay; type: functional, cell-based; conditions: HT-29, 72 h
Method in brief: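 HT-29 cells are grown in McCoy's 5A with 10% FBS at 37 °C, 5% CO2. DMSO stocks (0.01 mol/L) are diluted in normal saline just before use. Cells are treated in triplicate with gradient concentrations for 72 h at 37 °C.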

Cytochrome P450 2D6 [6] = target: T3, Cytochrome P450 2D6 (Homo sapiens, UniProt P10635); test: Time dependent inhibition of CYP2D6 in human liver microsomes at 10 uM using dextromethorphan substrate preincubated for 5 mins before NADPH addition and measured after 20 mins post NADPH addition; type: ADME
T3 sequence (P10635 whole entry): as above

Cytochrome P450 1A2 = target: T4, Cytochrome P450 1A2 (Homo sapiens, UniProt P05177); test: Time dependent inhibition of CYP1A2 in human liver microsomes at 10 uM using phenacetin substrate preincubated for 5 mins before NADPH addition and measured after 20 mins post NADPH addition; type: ADME
T4 sequence (P05177 whole entry): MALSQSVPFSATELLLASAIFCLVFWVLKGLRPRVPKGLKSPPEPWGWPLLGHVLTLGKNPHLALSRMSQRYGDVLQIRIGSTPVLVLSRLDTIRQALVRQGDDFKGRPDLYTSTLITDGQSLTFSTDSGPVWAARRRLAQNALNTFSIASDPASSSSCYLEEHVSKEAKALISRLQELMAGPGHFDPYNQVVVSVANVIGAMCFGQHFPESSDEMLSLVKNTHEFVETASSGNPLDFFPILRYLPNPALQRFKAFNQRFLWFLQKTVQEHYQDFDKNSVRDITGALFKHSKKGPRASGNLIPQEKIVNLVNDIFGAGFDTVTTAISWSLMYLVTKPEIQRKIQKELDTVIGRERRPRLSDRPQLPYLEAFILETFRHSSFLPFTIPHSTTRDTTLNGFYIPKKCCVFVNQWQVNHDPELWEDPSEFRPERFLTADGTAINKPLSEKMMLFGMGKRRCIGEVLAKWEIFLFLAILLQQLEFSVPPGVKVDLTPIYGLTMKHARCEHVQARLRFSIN

Cytochrome P450 2C19 = Cytochrome P450 2C19 (Homo sapiens, UniProt P33261); test: Time dependent inhibition of CYP2C19 in human liver microsomes at 10 uM using mephenytoin substrate preincubated for 5 mins before NADPH addition and measured after 20 mins post NADPH addition; type: ADME
Sequence of Cytochrome P450 2C19 (P33261 whole entry): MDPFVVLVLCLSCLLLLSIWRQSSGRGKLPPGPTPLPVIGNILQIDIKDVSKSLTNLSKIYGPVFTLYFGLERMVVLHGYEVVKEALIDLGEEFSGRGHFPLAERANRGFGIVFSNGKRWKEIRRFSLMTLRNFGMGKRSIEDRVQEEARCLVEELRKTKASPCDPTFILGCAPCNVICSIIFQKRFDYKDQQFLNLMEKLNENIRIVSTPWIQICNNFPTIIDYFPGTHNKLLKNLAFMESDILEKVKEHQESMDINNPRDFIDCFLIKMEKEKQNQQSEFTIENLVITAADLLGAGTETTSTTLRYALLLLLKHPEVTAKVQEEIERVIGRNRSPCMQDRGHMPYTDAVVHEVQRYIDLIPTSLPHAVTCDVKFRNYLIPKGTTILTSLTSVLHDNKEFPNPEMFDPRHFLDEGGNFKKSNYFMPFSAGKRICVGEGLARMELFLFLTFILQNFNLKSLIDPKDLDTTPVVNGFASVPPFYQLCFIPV

Cytochrome P450 2C9 [7] = target: T2, Cytochrome P450 2C9; test: (§4) Inhibition of CYP2C9 in human liver microsomes at 10 uM using diclofenac substrate preincubated for 5 mins before NADPH addition and measured after 20 mins post NADPH addition; type: ADME; conditions: microsomes, 20 min, 10 µM; method in brief: as §3
[8] = target: T1, Bromodomain-containing protein 4; test: Inhibition of BRD4 in human HT-29 cells assessed as reduction in c-myc mRNA expression at 5 uM after 24 hrs by RT-qPCR method; type: cell-based; method in brief: as §1
[9] = target: T1, Bromodomain-containing protein 4; test: Inhibition of BRD4 in human HT-29 cells assessed as reduction in c-Myc protein expression at 5 and 10 uM after 24 hrs by Western blotting method; type: cell-based
Method in brief: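 HT-29 cells seeded overnight, then treated 24 h; lysed in 1×SDS buffer (50 mmol/L Tris-HCl pH 6.8, 100 mmol/L DTT, 2% SDS, 10% glycerol), boiled 10 min. c-Myc immunoblotted with GAPDH loading control, peroxidase secondary antibodies, ECL detection. Repeated three times.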

[10] = Stability in human liver microsomes assessed as clearance at 1 uM pre-incubated for 5 mins followed by NADPH addition and measured after 5 to 30 mins post NADPH addition by LC/MS/MS method; type: ADME; conditions: read-out: CLH
Method in brief: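 Human liver microsomes (0.5 mg/mL) preincubated with 1 µM compound for 5 min at 37 °C in 0.1 M phosphate pH 7.4 with 1 mmol EDTA and 5 mmol MgCl2. Started with 1 mmol NADPH; sampled at 0, 5, 10 and 30 min. Quenched with equal volume of cold acetonitrile, vortexed, and centrifuged at 10,000 × g.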

CYP2C9 = CYP2C9 (Homo sapiens, UniProt P11712); test: as §4; type: ADME; conditions: liver microsomes, probe diclofenac; method in brief: as §3
Sequence of CYP2C9 (P11712 whole entry): as the sequence (P11712 whole entry) above

Cytochrome P450 2D6 [11] = target: T3, Cytochrome P450 2D6; test: as §2; type: ADME; conditions: microsomes, 20 min, 10 µM; method in brief: as §3

Sequence of Cytochrome P450 3A4 (P08684 whole entry): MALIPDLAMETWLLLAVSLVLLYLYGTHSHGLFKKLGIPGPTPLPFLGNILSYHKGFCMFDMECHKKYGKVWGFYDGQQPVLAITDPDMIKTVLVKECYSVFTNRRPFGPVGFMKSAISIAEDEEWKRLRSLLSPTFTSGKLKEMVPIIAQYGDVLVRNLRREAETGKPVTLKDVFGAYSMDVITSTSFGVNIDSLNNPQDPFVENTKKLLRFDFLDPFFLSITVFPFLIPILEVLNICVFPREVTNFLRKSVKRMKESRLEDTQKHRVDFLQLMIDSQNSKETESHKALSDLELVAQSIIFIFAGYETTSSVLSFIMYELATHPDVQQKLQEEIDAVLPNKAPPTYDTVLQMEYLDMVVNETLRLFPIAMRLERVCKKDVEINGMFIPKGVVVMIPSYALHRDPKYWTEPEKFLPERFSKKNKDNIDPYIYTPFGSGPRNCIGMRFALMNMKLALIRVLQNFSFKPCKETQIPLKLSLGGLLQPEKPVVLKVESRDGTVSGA

Row | SMILES | TDI (Cytochrome P450 3A4) | ΔTm [1] [°C] | TDI (Cytochrome P450 2C9 [2]) | inhibition [3] | ΔTm [4] [°C] | inhibition [5] | inhibition at 20 min, 10 µM (CYP2D6) [%] | IC50 (HT-29) [µM] | TDI (Cytochrome P450 2D6 [6]) | TDI (Cytochrome P450 1A2) | TDI (Cytochrome P450 2C19) | inhibition (INH) (Cytochrome P450 2C9 [7]) | inhibition [8] [%] | inhibition [9] | microsomal CLint at 1 µM [10] [µL/min/mg] | inhibition at 20 min, 10 µM (CYP2C9) [%] | inhibition (INH) (Cytochrome P450 2D6 [11])
1 | O=C(Nc1cc(-c2csc(=O)[nH]2)cc(S(=O)(=O)NC2CCCC2)c1)C1CC1 | Not Active | 8.48 | Not Active | – | 1.03 | Active | 17 | 5.69 | Not Active | Not Active | Not Active | – | > 60 | Active | 74 | 14 | –
2 | Cc1c(Br)cc(-c2csc(=O)[nH]2)cc1S(=O)(=O)NC1CCCC1 | – | 9.22 | Active | – | 0.94 | Active | 39 | 5.46 | – | – | – | Not Active | > 60 | Active | 84 | – | –
3 | Cc1ccc(-c2csc(=O)[nH]2)cc1S(=O)(=O)NC1CCCC1 | – | 6.3 | Active | – | 0.69 | – | 27 | 3.95 | – | – | Active | Not Active | – | – | 128 | – | –

Other lines, results leading:

Row | TDI (Cytochrome P450 3A4) | ΔTm [1] [°C] | TDI (Cytochrome P450 2C9 [2]) | inhibition [3] | ΔTm [4] [°C] | inhibition [5] | inhibition at 20 min, 10 µM (CYP2D6) [%] | IC50 (HT-29) [µM] | TDI (Cytochrome P450 2D6 [6]) | TDI (Cytochrome P450 1A2) | TDI (Cytochrome P450 2C19) | inhibition (INH) (Cytochrome P450 2C9 [7]) | inhibition [8] [%] | inhibition [9] | microsomal CLint at 1 µM [10] [µL/min/mg] | inhibition at 20 min, 10 µM (CYP2C9) [%] | inhibition (INH) (Cytochrome P450 2D6 [11]) | SMILES
4 | Not Active | 7.25 | Not Active | Active | 0.57 | Active | 3 | 0.86 | Not Active | Not Active | Not Active | Not Active | 90 | Active | 66 | – | – | Cc1c(N)cc(-c2csc(=O)[nH]2)cc1S(=O)(=O)NC1CCCC1
5 | Active | 7.76 | – | – | 0.39 | – | 18 | 3.28 | – | – | – | – | – | – | 20 | 74 | – | Nc1ccc(-c2csc(=O)[nH]2)cc1S(=O)(=O)NC1CCCC1
6 | – | 5.19 | – | – | 0.41 | – | – | 3.93 | Active | – | Active | – | – | – | 56 | 10 | Not Active | COc1ccc(-c2csc(=O)[nH]2)cc1S(=O)(=O)NC1CCCC1

Reference: ChEMBL document CHEMBL3407418, “Fragment-based drug discovery of 2-thiazolidinones as BRD4 inhibitors: 2. Structure-based optimization” (J Med Chem, 2015)
